Assay outcomes from PubChem.
Rows were chosen to be rich in hits. Some 3.1% of all compounds tested hit in one or more screens of this group.
VIM-2 inhibitor – VIM-2 metallo-beta-lactamase inhibitors, primary screen, biochemical, epi-absorbance readout, Pseudomonas aeruginosa enzyme | inhibition, % at 5.6 µM | 290,000 tested, 0.89% active | AID 1527, 2009 | purified VIM-2, nitrocefin hydrolysis, epi-absorbance fluorescence;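 active = inhibition above the mean of all tested compounds plus 3 SD, cutoff set per screening run, cut at about 7.5% in these data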;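 note: red hydrolysis product quenches plate fluorescence so inhibitors raise well fluorescence; 0% = enzyme with DMSO and 100% = DMSO without enzyme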
core dimer inh – inhibitors of HCV core protein dimerization, primary screen, biochemical, TR-FRET, high-throughput. 300,000 tested, 0.33% active. AID 1899, 2009. inhibition, % at 5 µM. TR-FRET GST/Flag-core106 dimerization, 1536-well;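 active = inhibition above the mean of all tested compounds plus 3 SD, set per screening campaign, cut at about 45% in these data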
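Material: Tagged HCV core106 pair (GST and Flag) | Amount: GST-core106 13.5 nM, Flag-core106 17 nM | Medium: KF-containing HEPES buffer, pH 7.45, DTT, CHAPS, BSA | Reagent: Eu donor and XL665 acceptor anti-tag antibodies | Schedule: 4 h at 22.5 °C | Technique: Time-resolved FRET, ex 340 nm, em 617 and 671 nm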
UBC9 SUMO inh – inhibitors of in vitro SUMOylation cascade, primary screen, biochemical, HTRF, uHTS; HTRF SUMOylation assay, SAE1/SAE2 + UBC9; inhibition, % at 35 µM; 290,000 tested, 0.36% active; AID 2006, 2009; in the data active = inhibition above about 50%, passing the limit was not always enough
Target sequence (P63279 whole entry, looked up): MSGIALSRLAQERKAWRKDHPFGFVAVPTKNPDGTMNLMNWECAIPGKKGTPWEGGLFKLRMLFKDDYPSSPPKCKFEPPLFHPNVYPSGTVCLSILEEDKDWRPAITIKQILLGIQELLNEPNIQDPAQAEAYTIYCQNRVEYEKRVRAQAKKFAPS
IMP-1 inh – IMP-1 metallo-beta-lactamase inhibitors, primary screen, biochemical, epi-absorbance readout, Pseudomonas aeruginosa enzyme. 290,000 tested, 0.45% active. inhibition, % at 5.6 µM. metallo-beta-lactamase IMP-1 (Pseudomonas aeruginosa). AID 1556, 2009. purified IMP-1, nitrocefin hydrolysis, epi-absorbance fluorescence;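 active = inhibition above the mean plus 3 SD of all compounds in the same screening run, cut at about 4.5% in these data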;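 note: 0% = IMP-1 with DMSO and 100% = DMSO wells lacking enzyme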
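Assay system: purified recombinant IMP-1 beta-lactamase. Input: IMP-1 0.2 nM before substrate addition. Buffer or medium: Zinc- and detergent-supplemented HEPES buffer, pH 7.1. Schedule: 25 °C, 15 min preincubation, 25 min reaction. Signal: Epi-absorbance fluorescence, 480 nm excitation, 530 nm emission. Evaluation: percent inhibition from optical density relative to buffer-blank wells.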
PHOSPHO1 block – PubChem AID 1565; Phosphoethanolamine/phosphocholine phosphatase (Homo sapiens), Q8TCT1; recombinant PHOSPHO1, absorbance phosphatase assay; inhibition, % at 13.3 µM; 290,000 tested, 1.1% active; in the data active = inhibition above about 60%
Target sequence (Q8TCT1 whole entry, looked up): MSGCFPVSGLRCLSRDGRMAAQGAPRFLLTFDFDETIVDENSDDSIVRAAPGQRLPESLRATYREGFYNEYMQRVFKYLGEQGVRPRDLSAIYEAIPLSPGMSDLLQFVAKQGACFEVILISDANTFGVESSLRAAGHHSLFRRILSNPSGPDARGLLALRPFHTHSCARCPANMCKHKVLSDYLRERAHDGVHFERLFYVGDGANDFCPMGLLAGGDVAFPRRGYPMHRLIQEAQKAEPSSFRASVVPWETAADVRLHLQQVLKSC
HCV NS3 hel inh – inhibitors of HCV NS3 helicase, primary screen, biochemical, Cy5 molecular beacon fluorescence; NS3 helicase DNA unwinding; inhibition, % at 10.9 µM; 290,000 tested, 0.56% active; AID 1800, 2009;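 active = inhibition above the mean of all tested compounds plus 3 SD, set per campaign, cut at about 35% in these data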;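 note: 0% = DMSO wells and 100% = thioflavine S control wells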
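Compound dosing – single dose, 10.9 µM nominal final, DMSO 0.8% final · System – NS3 helicase fragment of HCV · Buffer or medium – MOPS pH 6.5, MgCl2, DTT, Tween20, BSA · Signal – Cy5 beacon fluorescence read at start and 1 h · Also added – annealed dual-labelled DNA beacon duplex, ATP-started · Schedule – 1 h at 25 °C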
* = called active by the depositor; / = not tested or not shown.

SMILES	VIM-2 inhibitor	core dimer inh	UBC9 SUMO inh	IMP-1 inh	PHOSPHO1 block	HCV NS3 hel inh
O=C1CCC([N+](=O)[O-])C(c2ccc(-c3ccccc3)cc2)N1 (stereo unspecified)	/	-4	/	/	/	/
CNC[C@H](CC1CCCCC1)NC[C@H](CO)NCC1(c2ccccc2)CC1	-2	-16	6	-1	-16	-13
CC(C)c1nc(SCC(=O)Nc2ccc(N(C)C)cc2)c2ccccc2n1	-4	2	3	5.2*	10	5
CNC(=O)c1c(NC(=O)c2cccc(C)c2)sc2c1CCC2	2	2	7	4.7*	24	-7
FC(F)(F)c1cc(-c2ccccc2)nc(N2CCOCC2)n1	-3	1	5	-2	74*	-2
CCn1c(COc2cccc(C)c2)nnc1SCC(=O)CC(=O)Nc1ccccc1OC	-1	11	44	-3	93*	26
Cc1c(C(=O)OC(C)C(C)C[N+](C)(C)C)oc2ccccc12 (stereo unspecified)	-1	7	15	-1	87*	3
CCOC(=O)C1CCN(C(=O)CSc2ccccc2Cl)CC1	-4	2	-26	-3	-68	5
Cc1cc(C)c(C(=O)N2CCC(N3CCC(C(=O)NC(C)C)CC3)CC2)o1	2	-9	8	3	38	25
CCc1ccc(OCC(=O)N/N=C2\CC(=O)c3ccccc32)cc1	-1	20	87*	-7	28	11
Cc1cc([N+](=O)[O-])ccc1N(C)C	-1	-1	-11	-1	2	6
Cc1ccc(Cl)cc1N1CCN(C(=O)CSc2ccsc2[N+](=O)[O-])CC1	-1	57*	7	-3	-12	11
CC(C)(C)CC(=O)Nc1cccc2c1CCCC2	-1	1	17	6.9*	2	-3
Cc1ccc(C(=O)Nc2sc3c(c2C(=O)NCc2ccco2)CCCC3)cc1	0	17	73*	-1	24	4
Cc1c(NC(=S)N/N=C/c2cccc(O)c2)c(=O)n(-c2ccccc2)n1C	10*	-5	10	-2	28	1
COCCNC(=O)CSc1nnc(NC(=O)C2CC(=O)N(c3ccccc3OC)C2)s1 (stereo unspecified)	-2	-2	9	-2	-23	4
Cc1nn(CC(=O)Nc2c(F)c(F)cc(F)c2F)c(=O)c2cccn12	0	-5	10	-2	7	-3
OCCNc1cc(Cl)ncn1	-3	-1	22	-2	18	-13
COC(=O)c1ccc(NC(=O)CCS(=O)(=O)c2ccc3c(c2)NC(=O)C(C)S3)cc1 (stereo unspecified)	-3	1	13	-4	22	-5
COc1ccc(NC(=O)C(C)Sc2ccccc2)cc1 (stereo unspecified)	-3	4	11	-2	62*	-10
c1ccc2c(N3CCCCC3)nc(N3CCCC3)nc2c1	11*	-2	-11	-3	3	12
CC(=O)c1ccc(NC(=O)Nc2cccnc2)cc1	-3	/	58*	-2	-1	0
C/C(=N\NC(=O)c1cccc(C)c1O)c1ccc(NC(=O)Cc2ccccc2)cc1	-6	-3	9	-3	12	2
CN(C)CCN1C(=O)c2oc3ccc(F)cc3c(=O)c2C1c1ccncc1 (stereo unspecified)	-1	2	20	-2	18	0
O=C(Nc1ccc(Br)cc1)c1ccc(N2C(=O)C3CC=C(Cl)CC3C2=O)cc1 (stereo unspecified)	-2	26	53*	0	5	4
